This note sets out measurements from ChEMBL document CHEMBL3108779, “Pyrronazols, metabolites from the myxobacteria Nannocystis pusilla and N. exedens, are unusual chlorinated pyrone-oxazole-pyrroles” (J Nat Prod, 2014).

Values after ≈ are worked out from the molar mass of the structure shown. Active and inactive are the calls of the source. The calls are words filed in the database; no cut-off is given here. Where only a bound is given, the exact number is not on record here.

The subject of data set [1] is Mycolicibacterium diernhoferi. The data set can be described thus: Antibacterial activity against Mycobacterium diernhoferi DSM 43542 assessed as growth inhibition after 24 to 48 hrs. It counts as functional.
The next data set relates to Nocardia sp. The data set is described as follows: Antibacterial activity against Nocardia sp. DSM 43069 assessed as growth inhibition after 24 to 48 hrs. The format is functional.
The test system of a further data set is Paenibacillus polymyxa. The data set can be described thus: Antibacterial activity against Paenibacillus polymyxa DSM 36 assessed as growth inhibition after 24 to 48 hrs. It counts as functional.
For another data set, the system named is Mucor hiemalis. The data set can be described thus: Antifungal activity against Mucor hiemalis DSM 2656 assessed as growth inhibition after 24 to 48 hrs. The format is functional. Put shortly:
(§1)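 Fungi pre-grown at 30 °C and 160 rpm for 24−48 h. Tested by 1:1 serial dilution in 96-well microtiter plates in MYC medium (1.0% glucose, 1.0% phytone peptone, 50 mM HEPES, pH 7.0). MIC was the lowest concentration preventing visible growth.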

Data set [2] is described as follows: Antifungal activity against Trichosporon oleaginosus DSM 11815 assessed as growth inhibition after 24 to 48 hrs. To be noted: Cutaneotrichosporon oleaginosum. The format is functional. Put shortly: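 Yeast pre-grown at 30 °C and 160 rpm for 24−48 h, then adjusted to OD548 0.1. Tested by 1:1 serial dilution in 96-well plates in MYC medium (1.0% glucose, 1.0% phytone peptone, 50 mM HEPES, pH 7.0). MIC was the lowest concentration preventing visible growth.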

In a further data set the test system is Wickerhamomyces anomalus. The data set can be described thus: Antifungal activity against Wickerhamomyces anomalus DSM 6766 assessed as growth inhibition after 24 to 48 hrs. The format is functional. Put shortly:
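Yeast grown at 30 °C, 160 rpm for 24−48 h and adjusted to OD548 0.1, then tested by 1:1 serial dilution in MYC medium (1.0% glucose, 1.0% phytone peptone, 50 mM HEPES, pH 7.0) in 96-well plates. MIC taken as the lowest concentration preventing visible growth.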

The test system of a further data set is Aspergillus flavus. The data set can be described thus: Antifungal activity against Aspergillus flavus DSM 1959 assessed as growth inhibition after 24 to 48 hrs. The format is functional. Put shortly: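 Fungus grown at 30 °C, 160 rpm for 24−48 h, then tested by 1:1 serial dilution in MYC medium (1.0% glucose, 1.0% phytone peptone, 50 mM HEPES, pH 7.0) in 96-well plates. MIC read as the lowest concentration preventing visible growth.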

The subject of another data set is Aspergillus fumigatus. The data set can be described thus: Antifungal activity against Aspergillus fumigatus DSM 15966 assessed as growth inhibition after 24 to 48 hrs. The format is functional. The procedure, abridged:
as §1

The subject of data set [3] is Chromobacterium violaceum. The data set can be described thus: Antibacterial activity against Chromobacterium violaceum DSM 30191 assessed as growth inhibition after 24 to 48 hrs. It counts as functional.
For the next data set, the system named is A549. The data set can be described thus: Cytotoxicity against human A549 cells after 5 days by MTT assay. It counts as functional. To be noted: A549, 120 h, read-out: LD50 (the source's name). Put shortly: (§2)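 A549, KB-3-1 and mouse fibroblast L929 cells cultured in DMEM plus 10% FBS at 37 °C, 10% CO2. IC50 determined by MTT assay in 96-well microplates; methanol served as negative control.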
A general note: Tetrazolium dyes change colour on reduction, which living cells bring about.

A further data set has as its system SK-OV-3. The data set is described as follows: Cytotoxicity against human SKOV3 cells after 5 days by MTT assay. To be noted: SK-OV-3, 120 h, read-out: LD50 (the source's name). The format is functional. Put shortly: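 Human ovarian carcinoma SKOV3 cells maintained in McCoy's medium with 10% FBS, 37 °C, 10% CO2. IC50 obtained from MTT assay in 96-well plates, with methanol as negative control.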

Data set [4] is described as follows: Cytotoxicity against HUVEC after 5 days by MTT assay. It counts as cell-based. As to conditions: human, HUVEC cells. The procedure, abridged:
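Nontransformed HUVEC kept in EBM-2 with 10% FBS at 37 °C under 10% CO2. MTT read-out in 96-well plates gives the IC50, with methanol as negative control.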

The test system of a further data set is Mycobacterium sp. The data set can be described thus: Antibacterial activity against Mycobacterium sp. DSM 43270 assessed as growth inhibition after 24 to 48 hrs. The format is functional.
Data set [5] can be described thus: Cytotoxicity against human KB3-1 cells after 5 days by MTT assay. It counts as functional. As to conditions: KB 3-1, 120 h, read-out: LD50 (the source's name). The procedure, abridged:
as §2

A further data set concerns L929. The data set is described as follows: Cytotoxicity against mouse L929 cells after 5 days by MTT assay. The format is functional. As to conditions: L929, 120 h, read-out: LD50 (the source's name). Put shortly: as §2

The term MIC denotes the least concentration at which growth counts as inhibited. On to `OC[C@H]1O[C@H](Oc2cccc3nc4c(O)cccc4nc23)[C@@H](O)[C@@H]1O`, for which the MIC amounted to 66.6 µg/mL (≈ 193 µM) in data set [1] and 33.3 µg/mL (≈ 96.7 µM) with Aspergillus fumigatus. The MIC result (in the data set with Nocardia sp.; in the data set on Paenibacillus polymyxa; in the data set on Mucor hiemalis; in data set [2]; in the data set with Wickerhamomyces anomalus; in the data set with Aspergillus flavus) was “inactive” each time. Besides, the MIC result in [3] is “inactive”.

The IC50 is the concentration at which inhibition is half-maximal. Low readings indicate higher potency, high ones lower potency. Take `Oc1cccc2nc3c(O)cccc3nc12`: the MIC amounted to 33.3 µg/mL (≈ 157 µM) in data set [1]; 33.3 µg/mL (≈ 157 µM) in the data set on Nocardia sp.; 66.7 µg/mL (≈ 314 µM) in the data set on Mycobacterium sp.; 66.7 µg/mL (≈ 314 µM) in the data set on Paenibacillus polymyxa; 33.3 µg/mL (≈ 157 µM) in the data set with Mucor hiemalis; 33.3 µg/mL (≈ 157 µM) in the data set with Wickerhamomyces anomalus (Hansenula anomala). Further, the MIC in data set [3] was found to be 66.7 µg/mL (≈ 314 µM). Also, the CC50 in the data set with A549 is 5.65 µM; with SK-OV-3, 2.59 µM; in [5], 5.81 µM; with L929, 11.3 µM. In addition, the IC50 at 120 h in [4] was determined as 3.81 µM. Also, the MIC entry (in [2]; in the data set with Aspergillus flavus; in the data set with Aspergillus fumigatus) was “inactive” throughout.

Turning to `COC1=CC(=O)O[C@H](c2coc(/C(=C/c3ccc(Cl)[nH]3)CO)n2)[C@@H]1C`, the MIC result (in data set [1]; with Nocardia sp.; in the data set with Mycobacterium sp.; in the data set with Paenibacillus polymyxa; in data set [2]; with Wickerhamomyces anomalus) was “inactive” throughout. Further, the MIC entry (in the data set on Aspergillus flavus; in the data set with Aspergillus fumigatus; in data set [3]) was “inactive” each time. Moreover, the CC50 was above 27.1 µM with A549, above 27.4 µM in the data set on SK-OV-3, above 27.4 µM in data set [5] and above 27.4 µM in the data set on L929. The compound further yielded an IC50 at 120 h in data set [4] above 27.4 µM. In addition, the MIC in the data set with Mucor hiemalis stood at 33.3 µg/mL (≈ 91.3 µM).

In the case of `C[C@@H]1[C@H](O)[C@@H](C)/C=C/C=C/CC/C=C/C=C/C=C/C=C/[C@H](O[C@@H]2O[C@H](C)[C@@H](O)[C@H](N)[C@@H]2O)C[C@@H]2O[C@](O)(C[C@@H](O)[C@H](O)CC[C@@H](O)C[C@@H](O)C[C@@H](O)CC(=O)O[C@H]1C)C[C@H](O)[C@H]2C(=O)O.O`, the figures for the MIC with Mucor hiemalis and with Wickerhamomyces anomalus (Hansenula anomala) were 2.1 µg/mL and 0.52 µg/mL, respectively.

Take `CN[C@@H]1[C@H](O[C@H]2[C@H](O[C@H]3[C@H](O)[C@@H](O)[C@H](N=C(N)N)[C@@H](O)[C@@H]3N=C(N)N)O[C@@H](C)[C@]2(O)C=O)O[C@@H](CO)[C@H](O)[C@H]1O.CN[C@@H]1[C@H](O[C@H]2[C@H](O[C@H]3[C@H](O)[C@@H](O)[C@H](N=C(N)N)[C@@H](O)[C@@H]3N=C(N)N)O[C@@H](C)[C@]2(O)C=O)O[C@@H](CO)[C@H](O)[C@H]1O.O=S(=O)(O)O.O=S(=O)(O)O.O=S(=O)(O)O` [STREPTOMYCIN SULFATE]: the MIC was below 0.52 µg/mL in [1]; below 0.52 µg/mL in the data set on Nocardia sp.; 2.1 µg/mL with Mycobacterium sp.; 0.1 µg/mL in data set [2]; 2.1 µg/mL in [3].

With `C[C@@H]1[C@H](O)[C@@H](C)/C=C/C=C/C=C/C=C/C=C/C=C/C=C/[C@H](O[C@@H]2O[C@H](C)[C@@H](O)[C@H](N)[C@@H]2O)C[C@@H]2O[C@](O)(C[C@@H](O)C[C@@H](O)[C@H](O)CC[C@@H](O)C[C@@H](O)CC(=O)O[C@H]1C)C[C@H](O)[C@H]2C(=O)O` [AMPHOTERICIN B], the figures for the MIC with Aspergillus flavus and with Aspergillus fumigatus were 1 µg/mL (≈ 1.08 µM) and below 0.52 µg/mL, respectively.

As to `CN(C)[C@@H]1C(O)=C(C(N)=O)C(=O)[C@@]2(O)C(O)=C3C(=O)c4c(O)cccc4[C@@](C)(O)[C@H]3[C@H](O)[C@@H]12.Cl` [OXYTETRACYCLINE HYDROCHLORIDE], the MIC with Paenibacillus polymyxa stood at 6.7 µg/mL.
